The source made the active and inactive calls. The calls are words filed in the database; no cut-off is given here.
Key:
LNCaP [1] = test: Inhibition of cell proliferation of human LNCAP cells in steroid reduced condition after 3 days; type: functional
In short: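 C-81 cells (passage 80–120) plated at 2×10³ cells/well for 3 days, then starved 2 days in phenol red-free RPMI 1640 with 5% charcoal/dextran-treated FBS, 2 mM glutamine, 50 µg/ml gentamicin and 1 nM DHT. Refed with this medium, then treated for 3 days (solvent controls). Cells counted and normalized to control. Three independent experiments in triplicate, mean ± SD.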

LNCaP [2] = test: Inhibition of cell proliferation of human LNCAP cells in regular medium after 3 days; type: functional
In short: (§1)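 LNCaP C-81 cells (passage 80–120) grown in phenol red-positive RPMI 1640 with 5% FBS, 2 mM glutamine, 50 µg/ml gentamicin at 37°C, 5% CO2. Plated at 2×10³ cells/well for 3 days, then exposed to compound (DMSO stock diluted 1000×; DMSO-matched controls) for 3 days. Cells counted with an image-based counter and normalized to control. Three independent experiments in triplicate, mean ± SD.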

LNCaP [3] = test: Antiproliferative activity against human LNCAP cells in regular medium after 3 days; type: functional, cell-based; in short: as §1
Histone H4 [4] = biological target: T1, Histone H4 (Homo sapiens, UniProt P62805); test: Binding affinity to fluorescein-labeled Histone H4(1-20) assessed as peptide fluorescence quenching by spectrofluorometry
In short: (§2)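 H4(1-20) peptide bearing fluorescein on a Dpr residue, 1 µM, in 50 mM HEPES pH 8.0, 10 mM NaCl, 1 mM DTT at 30°C. Titrated with compound from 1 to 100 µM. Excitation 498 nm; emission intensity followed at 523–524 nm. Kd taken from the fluorescence titration.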

[5] = biological target: T2, Histone-arginine methyltransferase CARM1 (Homo sapiens) (UniProt Q86X55); test: Inhibition of His6x-tagged PRMT4 expressed in Escherichia coli BL21 (DE3) using Histone H3(1-31) substrate in the presence of [14C] SAM assessed as residual activity at 30 uM by liquid scintillation counting
T2 sequence (whole entry): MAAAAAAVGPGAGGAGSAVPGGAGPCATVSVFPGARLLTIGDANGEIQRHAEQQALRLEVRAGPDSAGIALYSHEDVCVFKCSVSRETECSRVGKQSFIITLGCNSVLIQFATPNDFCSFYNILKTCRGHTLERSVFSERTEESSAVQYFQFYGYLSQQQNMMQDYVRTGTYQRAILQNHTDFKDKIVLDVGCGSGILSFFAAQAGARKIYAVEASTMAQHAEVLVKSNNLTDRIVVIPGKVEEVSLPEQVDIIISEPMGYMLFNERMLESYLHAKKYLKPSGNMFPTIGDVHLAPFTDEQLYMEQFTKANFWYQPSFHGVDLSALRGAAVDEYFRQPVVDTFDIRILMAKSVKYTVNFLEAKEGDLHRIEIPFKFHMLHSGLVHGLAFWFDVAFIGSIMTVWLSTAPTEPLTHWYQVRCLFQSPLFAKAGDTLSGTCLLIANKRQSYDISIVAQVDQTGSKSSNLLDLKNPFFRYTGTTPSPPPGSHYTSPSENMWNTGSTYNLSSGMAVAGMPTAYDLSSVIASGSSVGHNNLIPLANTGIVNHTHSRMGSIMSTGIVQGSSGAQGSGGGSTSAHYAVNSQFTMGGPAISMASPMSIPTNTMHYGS
In short: (§3)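 Recombinant PRMT4 (0.3 µM) with H3(1-31) at 400 µM, or PRMT5 (1 µM) with H4(1-20) at 2 µM. Substrate and 5 µM [14C]-SAM preincubated 5 min in 50 mM HEPES pH 8.0, 10 mM NaCl, 1 mM DTT at 30°C before enzyme was added. Reactions run 2 h (PRMT4) or 6 h 30 min (PRMT5), with or without 30 µM compound in 2% DMSO. Stopped on P81 paper, washed with NaHCO3, counted by scintillation. Activity normalized to no-inhibitor control.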

[6] = biological target: Histone acetyltransferase p300 (Homo sapiens, UniProt Q09472); test: Inhibition of recombinant p300 HAT domain using Histone H4(1-20) substrate assessed as inhibition of histone acetyltransferase activity after 10 mins by liquid scintillation counting
Sequence of Histone acetyltransferase p300 (Q09472 whole entry, the tested form may be a part): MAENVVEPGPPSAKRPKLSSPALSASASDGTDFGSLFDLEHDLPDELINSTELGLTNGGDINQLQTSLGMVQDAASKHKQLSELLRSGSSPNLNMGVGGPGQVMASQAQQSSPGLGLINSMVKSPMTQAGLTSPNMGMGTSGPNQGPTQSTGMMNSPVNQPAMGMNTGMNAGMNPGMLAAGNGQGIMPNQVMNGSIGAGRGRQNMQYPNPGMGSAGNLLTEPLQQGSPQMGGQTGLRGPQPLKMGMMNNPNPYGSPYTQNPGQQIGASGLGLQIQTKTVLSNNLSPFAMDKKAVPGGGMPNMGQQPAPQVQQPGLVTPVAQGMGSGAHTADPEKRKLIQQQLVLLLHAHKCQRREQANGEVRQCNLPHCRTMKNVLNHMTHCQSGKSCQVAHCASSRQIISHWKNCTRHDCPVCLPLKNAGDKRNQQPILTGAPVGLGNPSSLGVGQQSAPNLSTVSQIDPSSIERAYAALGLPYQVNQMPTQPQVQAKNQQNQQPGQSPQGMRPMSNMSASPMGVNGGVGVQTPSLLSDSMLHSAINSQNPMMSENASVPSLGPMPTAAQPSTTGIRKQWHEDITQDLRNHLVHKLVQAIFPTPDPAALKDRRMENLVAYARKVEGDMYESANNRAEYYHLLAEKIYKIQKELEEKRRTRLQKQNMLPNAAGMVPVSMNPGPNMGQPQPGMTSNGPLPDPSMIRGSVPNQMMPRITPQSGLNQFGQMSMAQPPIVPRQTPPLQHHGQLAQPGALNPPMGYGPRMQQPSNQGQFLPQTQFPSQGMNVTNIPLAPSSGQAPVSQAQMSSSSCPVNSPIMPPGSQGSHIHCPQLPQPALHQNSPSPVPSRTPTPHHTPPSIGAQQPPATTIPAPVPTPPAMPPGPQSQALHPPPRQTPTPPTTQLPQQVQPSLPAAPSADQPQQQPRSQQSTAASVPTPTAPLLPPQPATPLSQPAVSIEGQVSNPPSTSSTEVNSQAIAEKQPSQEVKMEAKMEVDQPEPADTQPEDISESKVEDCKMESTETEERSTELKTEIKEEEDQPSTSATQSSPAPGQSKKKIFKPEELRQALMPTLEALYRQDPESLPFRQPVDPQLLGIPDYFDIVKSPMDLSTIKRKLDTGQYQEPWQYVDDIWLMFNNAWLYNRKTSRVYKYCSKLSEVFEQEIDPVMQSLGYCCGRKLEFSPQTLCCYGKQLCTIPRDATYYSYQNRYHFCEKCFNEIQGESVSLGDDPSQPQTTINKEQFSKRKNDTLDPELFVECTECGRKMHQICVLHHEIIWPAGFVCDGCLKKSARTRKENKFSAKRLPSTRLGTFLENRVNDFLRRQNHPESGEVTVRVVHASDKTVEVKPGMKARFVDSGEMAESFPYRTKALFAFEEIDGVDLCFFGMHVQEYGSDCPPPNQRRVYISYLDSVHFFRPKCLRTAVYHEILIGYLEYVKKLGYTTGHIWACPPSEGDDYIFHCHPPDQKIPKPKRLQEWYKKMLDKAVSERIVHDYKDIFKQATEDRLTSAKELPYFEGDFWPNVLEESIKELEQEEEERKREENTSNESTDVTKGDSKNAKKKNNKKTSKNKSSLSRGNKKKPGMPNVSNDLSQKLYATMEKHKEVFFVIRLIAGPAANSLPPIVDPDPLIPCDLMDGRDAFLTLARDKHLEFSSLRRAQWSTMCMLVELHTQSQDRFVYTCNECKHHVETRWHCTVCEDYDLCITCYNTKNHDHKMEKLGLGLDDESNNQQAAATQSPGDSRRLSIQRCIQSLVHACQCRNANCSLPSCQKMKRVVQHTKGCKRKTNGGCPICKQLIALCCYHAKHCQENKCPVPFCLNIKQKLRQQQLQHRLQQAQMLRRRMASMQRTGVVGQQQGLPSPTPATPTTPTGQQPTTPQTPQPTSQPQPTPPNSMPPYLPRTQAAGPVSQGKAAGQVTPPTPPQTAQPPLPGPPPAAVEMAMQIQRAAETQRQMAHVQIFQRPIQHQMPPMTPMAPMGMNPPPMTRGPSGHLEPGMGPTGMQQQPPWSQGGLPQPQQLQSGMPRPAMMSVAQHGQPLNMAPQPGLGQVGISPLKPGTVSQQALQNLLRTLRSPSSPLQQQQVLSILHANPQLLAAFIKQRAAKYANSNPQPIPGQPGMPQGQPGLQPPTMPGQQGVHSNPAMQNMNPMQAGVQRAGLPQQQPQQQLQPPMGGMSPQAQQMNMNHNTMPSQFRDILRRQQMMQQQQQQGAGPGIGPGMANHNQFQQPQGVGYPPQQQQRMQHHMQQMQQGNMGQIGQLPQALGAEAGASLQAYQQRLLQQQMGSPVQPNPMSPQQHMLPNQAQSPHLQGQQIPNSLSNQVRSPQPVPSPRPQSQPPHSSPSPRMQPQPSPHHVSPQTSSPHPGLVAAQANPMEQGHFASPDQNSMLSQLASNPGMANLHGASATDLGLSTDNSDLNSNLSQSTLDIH
In short: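 p300 HAT domain (residues 1287–1666), 0.03 µM, incubated with 10 µM H4-20, 5 µM [14C]-acetyl CoA and increasing compound in 50 mM HEPES pH 8.0, 50 mM NaCl, 0.5 mM DTT, 1 mM EDTA at 30°C for 10 min. Stopped on P81 paper and counted by liquid scintillation. Fractional activity plotted against concentration to give IC50.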

Histone H4 [7] = biological target: T1, Histone H4; test: Binding affinity to fluorescein-labeled Histone H4(1-20) by spectrofluorometry; in short: as §2
[8] = biological target: Protein arginine N-methyltransferase 5 (Homo sapiens) (UniProt O14744); test: Inhibition of His6x-tagged PRMT5 expressed in Escherichia coli BL21 (DE3) using Histone H4(1-20 substrate in the presence of [14C] SAM assessed as residual activity at 30 uM by liquid scintillation counting; in short: as §3
Sequence of Protein arginine N-methyltransferase 5 (Homo sapiens) (O14744 whole entry): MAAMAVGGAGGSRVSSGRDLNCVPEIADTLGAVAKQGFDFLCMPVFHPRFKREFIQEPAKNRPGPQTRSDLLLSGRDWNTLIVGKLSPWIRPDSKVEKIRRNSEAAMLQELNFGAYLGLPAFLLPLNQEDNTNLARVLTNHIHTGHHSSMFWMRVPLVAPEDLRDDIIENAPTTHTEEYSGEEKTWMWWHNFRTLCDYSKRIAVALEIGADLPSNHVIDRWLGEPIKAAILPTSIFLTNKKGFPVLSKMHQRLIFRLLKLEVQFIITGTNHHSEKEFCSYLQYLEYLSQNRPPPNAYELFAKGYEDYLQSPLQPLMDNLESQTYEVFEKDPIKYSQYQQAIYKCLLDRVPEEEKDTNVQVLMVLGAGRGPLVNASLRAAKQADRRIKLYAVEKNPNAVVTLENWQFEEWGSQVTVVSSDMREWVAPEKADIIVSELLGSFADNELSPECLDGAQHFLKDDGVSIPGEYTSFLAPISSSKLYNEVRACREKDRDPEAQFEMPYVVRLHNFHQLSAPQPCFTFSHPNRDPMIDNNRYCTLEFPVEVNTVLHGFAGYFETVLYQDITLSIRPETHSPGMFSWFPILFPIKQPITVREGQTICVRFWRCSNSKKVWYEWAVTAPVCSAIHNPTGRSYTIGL

## O=C(NN=C1C=CC(=NOS(=O)(=O)c2ccccc2)C=C1)c1cc2ccccc2cc1O
LNCaP [1]
  inhibition (INH): 30%
LNCaP [2]
  inhibition (INH): 70%
LNCaP [3]
  inhibition: Dose-dependent effect

## O=C(c1ccc(O)c(NC(=O)c2cccc3ccccc23)c1)c1ccc(O)c(NC(=O)c2cccc3ccccc23)c1
Histone H4 [4]
  Activity: Active
LNCaP [2]
  inhibition (INH): 32%
[5]
  Activity: 38%
[6]
  IC50: 15.2 µM
  inhibition: Dose-dependent effect
Histone H4 [7]
  Kd: 23.8 µM
[8]
  Activity: 20%

From ChEMBL document CHEMBL2169753, “Pharmacophore-based virtual screening and biological evaluation of small molecule inhibitors for protein arginine methylation” (J Med Chem, 2012)
